Assay results: ChEMBL document CHEMBL1148584, “Effect of polyamine homologation on the transport and biological properties of heterocyclic amidines” (J Med Chem, 2006)

Tests used:
L1210 [1] = experiment: Intracellular level of putrescine in L1210 cells in the absence of DFMO at 10 uM; assay type: functional, cell-based; details: Mus musculus
Method in brief: (§1)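 L1210 cells in RPMI 1640/10% FCS with 2 mM aminoguanidine, seeded at 4 × 10⁴ cells/mL. Conjugate, with or without 5 mM DFMO, added at seeding; cells cultured 48 h, washed in cold NaCl, and extracted with 0.2 N HClO₄. Conjugate and free putrescine, spermidine and spermine quantified by ion-pair HPLC (UV 254 nm, fluorescence ex 345/em 455 nm); normalised to protein. Student's t-test, p<0.05.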

CHO-MG [2] = experiment: Cellular uptake in CHO-MG cells at 10 uM; assay type: ADME, cell-based, Cricetulus griseus; details: chinese hamster
Method in brief: (§2)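 CHO (RPMI 1640, 10% FCS, 2 mM aminoguanidine) and CHO-MG (plus L-proline) cells seeded at 2 × 10⁵ cells/mL. Conjugate added 24 h after seeding and cells harvested 24 h later, then washed in cold 0.14 M NaCl and sonicated in 0.2 N HClO₄. Supernatant analysed by ion-pair reversed-phase HPLC (n-octanesulfonate), expressed as nmol/mg protein; mean ± SD of three determinations.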

CHO [3] = experiment: Cellular uptake in CHO cells at 5 uM; assay type: ADME, cell-based, Cricetulus griseus; details: chinese hamster; method in brief: as §2
L1210 [4] = experiment: Intracellular level of spermidine in L1210 cells in the absence of DFMO at 10 uM; assay type: functional, cell-based; details: Mus musculus; method in brief: as §1
Phosphodiesterase 1 = Phosphodiesterase 1 (Bos taurus, UniProt Q01061+P14100); experiment: Inhibition of bovine calmodulin-activated cAMP dependent phosphodiesterase; assay type: protein assay
Method in brief: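 Crude bovine heart PDE preparation containing calmodulin and Ca²⁺ (0.2 milliunit). Incubated 20 min at 37 °C with 0.1 mM [8-³H]cAMP and graded drug concentrations in 30 mM Tris-HCl, 3 mM MgSO₄, 0.6 mM AMP. Stopped with ZnSO₄; Ba(OH)₂ precipitated AMP with BaSO₄; supernatant radioactivity counted. IC50 is the concentration giving 50% inhibition.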

L1210 [5] = experiment: Intracellular level of spermidine in L1210 cells in the presence of DFMO at 10 uM; assay type: functional, cell-based; details: Mus musculus; method in brief: as §1
CHO-MG [6] = experiment: Cellular uptake in CHO-MG cells at 5 uM; assay type: ADME, cell-based, Cricetulus griseus; details: chinese hamster; method in brief: as §2
L1210 [7] = experiment: Intracellular level of conjugate in L1210 cells in the absence of DFMO at 10 uM; assay type: functional, cell-based; details: Mus musculus; method in brief: as §1
L1210 [8] = experiment: Intracellular level of conjugate in L1210 cells in the presence of DFMO at 10 uM; assay type: functional, cell-based; details: Mus musculus; method in brief: as §1
CHO-MG [9] = experiment: Selectivity for uptake in CHO cell line over CHO-MG cell line at 10 uM; assay type: functional, cell-based; details: Cricetulus griseus
Method in brief: (§3)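 Ratio of intracellular conjugate level in CHO over CHO-MG cells. Both lines were exposed to conjugate 24 h after seeding at 2 × 10⁵ cells/mL, for 24 h with 2 mM aminoguanidine in the medium. Levels were measured by ion-pair HPLC of perchloric extracts and normalised to protein (nmol/mg).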

L1210 [10] = experiment: Intracellular level of spermine in L1210 cells in the presence of DFMO at 10 uM; assay type: functional, cell-based; details: Mus musculus; method in brief: as §1
L1210 [11] = experiment: Intracellular level of spermine in L1210 cells in the absence of DFMO at 10 uM; assay type: functional, cell-based; details: Mus musculus; method in brief: as §1
[12] = Selectivity for uptake in CHO cell line over CHO-MG cell line at 5 uM; assay type: functional, Cricetulus griseus; method in brief: as §3
CHO [13] = experiment: Cellular uptake in CHO cells at 10 uM; assay type: ADME, cell-based, Cricetulus griseus; details: chinese hamster; method in brief: as §2

Drug uptake (CHO-MG [2]) [nmol/mg]	Drug uptake (CHO [3]) [nmol/mg]	IC50 (Phosphodiesterase 1) [µM]	Drug uptake (CHO-MG [6]) [nmol/mg]	Drug uptake (CHO [13]) [nmol/mg]	SMILES	Drug uptake (L1210 [1]) [nmol/mg]	Drug uptake (L1210 [4]) [nmol/mg]	Drug uptake (L1210 [5]) [nmol/mg]	Drug uptake (L1210 [7]) [nmol/mg]	Drug uptake (L1210 [8]) [nmol/mg]	Ratio (CHO-MG [9])	Drug uptake (L1210 [10]) [nmol/mg]	Drug uptake (L1210 [11]) [nmol/mg]	Selectivity ratio [12]
0.022	0.029	> 500	0.029	0.029	NCCCNCCCCNCCCNC1=Nc2ccccc2CC1	0.33	8.1	4.2	1.5	2.4	1.3	13.9	13.9	1
0.37	1.2	> 500	0.26	2.1	NCCCCNC1=Nc2ccccc2CC1	1.8	21	0.94	0.26	0.34	5.7	16.5	12.5	4.6
